# From PubChem
# The list is not random: actives were taken first. Their share in the collection is about 5.4%.
# SKKanGAS inh = SKKanGAS growth inhibition. S. pyogenes SKKanGAS, kanamycin growth, BacTiter-Glo, 6 h. inhibition, % at 7.5 µM. AID 1662. actives 1.3% (n = 300,000);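 active means mean replicate score, as percent of positive control median, at least 50; inconclusive means mean below 50 but one replicate at or above 50; inactive means mean and every replicate below 50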;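 further: strain carries kanamycin resistance gene driven by streptokinase promoter and grows in 40 µg/ml kanamycin; loss of luminescence reflects streptokinase promoter inhibition or plain growth inhibition; 0% = median of DMSO wells and 100% = positive control at its reference dose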
# aSyn 5UTR inh = 5' untranslated region of α-synuclein, MLPCN primary screen; alpha-synuclein 5'UTR reporter, inhibitor activity; inhibition, % (tested at 7.5 µM); actives 0.82% (n = 300,000); in the data active means inhibition above about 60%; inconclusive means no clear call, values can overlap the other calls;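 further: H4 neuroglioblastoma cells stably carrying SNCA 5'UTR luciferase fusion; 0% = DMSO wells and 100% = positive control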
# CSC inhib = cancer stem cell inhibition | cancer stem cell-like cells viability, luminescence | inhibition, % at 7.5 µM | actives 1.1% (n = 300,000) | AID 2717; in the data active means inhibition above about 75%; inconclusive means no clear call, values can overlap the other calls; tested in HMLE shEcad cells
# Mdm2-MdmX inh = human Mdm2/MdmX binding inhibition. O15151+Q00987. SaOS-2 split-luciferase Mdm2/MdmX complementation, luminescence. inhibition, % at 8 µM. actives 3% (n = 330,000);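 active means inhibition of at least 50% at 8 µM in the primary screen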
# T cruzi repl = blocks replication of Trypanosoma cruzi | inhibition, % (no concentration beside the values) | T. cruzi beta-gal in NIH3T3, luminescence, 90 h | actives 1.4% (n = 300,000);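 active means mean inhibition across valid replicates above about 55%, limit read from the data; inconclusive means mean below that limit but half or more replicates reach it; inactive means mean below it, under half of replicates reach it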;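 further: signal also drops with host cell toxicity which is not excluded here; 0% = plate median of DMSO wells and 100% = zero luminescence signal; higher percent means less beta-gal luminescence so fewer parasites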
#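 Material: NIH/3T3 host cells with β-galactosidase reporter T. cruzi; Input: 5,000 host fibroblasts per well; Medium: DMEM, 2% fetal bovine serum; Compound: 50 nL DMSO compound solution per well; Schedule: 3 h host attachment, then at least 90 h co-culture; Detection: luminescent β-galactosidase signal after 60 min lysis.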
# * hit, by the source's call; u = inconclusive; x = not tested or not shown.
SMILES,SKKanGAS inh,aSyn 5UTR inh,CSC inhib,Mdm2-MdmX inh,T cruzi repl
Cc1cc(C)c(C#N)c(SCC(=O)Nc2ccccc2C)n1,1.0,3.6,5.5,-46.1,-4.3
COc1ccc2c(c1)sc1nc(=O)ccn12,-0.3,-6.3,-1.1,-10.8,-15.2
Cc1ccc(-c2cc(-c3ccc(F)cc3)nc(N)c2C#N)o1,9.3,62.7*,31.3,-10.5,14.9
CCSc1ccc2cc(OC)ccc2[n+]1CC,1.4,-14.7,-2.4,-2.5,54.7*
CN(C)CCCNC(=O)c1cc(C(=O)c2ccccc2)c[nH]1,4.3,27.6,-12.2,24.0,44.9
CCOC(=O)N1CCN(C(=O)c2ccc(Cn3c(=S)[nH]c4cc5c(cc4c3=O)OCO5)cc2)CC1,-6.3,-18.9,x,27.5,-0.1
Cc1nnc(NC(=O)C2CCN(S(=O)(=O)c3ccc(F)c(Cl)c3)CC2)o1,x,x,x,7.2,x
CCc1cccc(NC(=O)CCc2c(C)nn(-c3ccc(N4CCCCC4)nn3)c2C)c1,5.8,41.0,-14.2,-12.5,0.8
COc1ccc(S(=O)(=O)N2CCCOC2CNC(=O)C(=O)NCc2cccnc2)cc1 (centres undefined),-1.7,-7.2,-11.1,22.0,-10.3
O=C(CN1CCCCCC1)Nc1ccccc1Oc1ccccc1,-5.5,17.3,79.6*,17.5,5.6
C/C(=N/NC(=O)c1cc(C2CC2)[nH]n1)c1cccs1,15.5,84.3*,13.7,-36.4,-8.0
CCOc1ccc(-c2ncncc2-c2ccc(OC)c(OC)c2)c(O)c1,2.1,-2.5,-12.4,12.7,8.8
Cc1ccc(N(C)C(=O)c2ccc(CNc3c(N4CCC(C)CC4)c(=O)c3=O)cc2)cc1,5.2,-2.6,6.5,-9.1,4.9
CC(Oc1cccc(Cl)c1)C(=O)Nc1ccccc1C(=O)N1CCCCC1 (centres undefined),-4.5,5.9,-12.9,10.0,0.6
COc1ccc(/C=C2\Sc3ccc(C(=O)N4CCc5ccccc5C4)cc3N(C)C2=O)cc1,102.9*,15.3,2.9,-13.8,11.4
O=C(COc1ccc(F)c(Cl)c1)Nc1ccc(N2CCOCC2)cc1,x,x,-5.5,-25.1,x
NC(=O)c1c(NC(=O)c2ccc([N+](=O)[O-])o2)sc2c1CCCC2,10.2,95.3*,7.3,13.8,1.4
CN1CCN(C(=O)c2cc(Cl)ccc2NC(=O)c2ccc(Cl)cc2Cl)CC1,13.4,1.0,-10.8,33.5,-7.4
O=C(COc1cccc2ccccc12)N/N=C/c1ccccc1OCc1ccc(C(=O)O)cc1,13.3,-18.9,-12.0,-20.7,-18.3
O=C(NCCCSc1ccccc1)c1cc(Br)ccc1O,6.9,10.6,79.5*,38.3,-2.7
CC(c1ccccc1)n1c(SCC(=O)Nc2ccccc2)n[nH]c1=O (centres undefined),-4.6,8.0,x,28.7,-1.3
O=C(CN1C(=O)/C(=C\c2cccc(Cl)c2)Sc2ccccc21)NCCCN1CCOCC1,-8.0,-0.6,9.8,25.4,-1.9
CC(C)(C)c1ccc(C(=O)Nc2sc3c(c2C(=O)O)CCC3)cc1,34.0,95.0*,15.1,38.0,-20.8
Cc1ccc(C(=O)N/N=C\c2ccc([N+](=O)[O-])o2)cn1,5.9,-15.4,-2.6,43.7,57.8*
COc1ccc(-c2csc(NC(=O)c3ccc(C(C)(C)C)cc3)c2C(=O)O)cc1,81.8*,u,36.6,29.0,33.1
SMILES,SKKanGAS inh,aSyn 5UTR inh,CSC inhib,Mdm2-MdmX inh,T cruzi repl
COc1cc2nc(CCc3ccccc3)oc(=O)c2cc1OC,3.9,-8.6,-13.4,-1.1,-12.3
CCc1cccc(NC(=O)CNC(=O)N2CC(=O)Nc3ccccc32)c1,-2.8,-1.0,-11.7,26.4,6.4
COc1cc(/C=C2/SC(=S)N(Cc3ccccc3)C2=O)ccc1O,65.6*,-67.3,100.3*,5.9,-8.4
O=C(c1cc(-c2ccncc2)nc2ccccc12)N1CCN(c2ccccn2)CC1,-3.1,-35.6,44.6,37.4,60.1*
N=C1SC(c2ccccc2)C(=O)N1c1ncc(Cc2ccccc2Cl)s1 (centres undefined),116.2*,17.0,-7.8,30.1,-1.2
Cn1nc(C(F)(F)F)c(-c2ccc(F)cc2)c1NC(=O)c1ccco1,1.8,-18.7,0.6,15.5,5.0
O=C(c1cnc2ccc3ccccc3c2c1)c1cc(F)ccc1O,1.0,11.2,83.8*,40.0,7.0
O=c1cc(CCl)nc2sc3ccccc3n12,1.5,-3.8,-12.1,27.7,61.2*
CSc1ccc(CN2CCN(Cc3ccc([N+](=O)[O-])cc3)CC2)cc1,-4.8,17.9,25.4,27.7,66.1*
CCCc1c(CC)c(=N)c2ccccc2n1C,-4.4,6.0,-10.1,8.1,71.7*
Cn1c(=O)[nH]c(=O)c2c1nc(N1CCC(Cc3ccccc3)CC1)n2Cc1ccccc1,53.1*,32.1,13.6,29.2,35.0
CCCc1c(C(=O)Nc2ccc(F)cc2F)cnn1-c1ccccc1,-5.2,-1.3,-10.4,6.9,x
O=C(O)CCCCCNC(=O)c1ccc(Br)cc1,-3.4,-32.6,-20.4,5.7,-0.1
O=C(Nc1ccccc1)Nc1ccc(O)c2ccccc12,24.1,0.9,97.5*,29.0,9.3
Cc1ccc(-n2c(-c3ccccc3)c[n+]3c2CCC3)cc1,-1.8,-31.8,-1.1,-7.0,47.8
CC(C)C(OC(=O)c1cccs1)C(=O)NCc1ccccc1 (centres undefined),3.4,-8.8,-9.1,-8.3,-9.2
COc1ccccc1-c1cn[nH]c1-c1ccc(OCc2ccccc2F)cc1O,u,8.5,93.4*,40.8,12.6
CCN(CC)C(=O)c1ccc2nc3ccccc3nc2c1,4.2,u,25.2,-8.1,-10.8
